In ChEMBL document CHEMBL4024781, “Comprehensive Synthesis of Amino Acid-Derived Thiazole Peptidomimetic Analogues to Understand the Enigmatic Drug/Substrate-Binding Site of P-Glycoprotein” (J Med Chem, 2018):

Columns and labels:
[1] = target: T1, ATP-dependent translocase ABCB1 (Homo sapiens, UniProt P08183); assay: Displacement of [125I]-IAAP from human P-gp expressed in high five insect cell membrane vesicles preincubated for 10 mins followed by photocrosslinking for 10 mins by exposing under UV light for 10 mins by SDS-PAGE based method
Outline: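 Membrane vesicles from P-gp-expressing High Five insect cells (65–75 μg protein/100 μL) incubated with compound (0–5 or 0–10 μM) in 50 mM MES-Tris pH 6.8, 150 mM NaCl, 37 °C, 10 min; moved to 4 °C, 4–5 nM [125I]-IAAP added under subdued light; 366 nm UV 10 min; P-gp band incorporation quantified after SDS-PAGE, DMSO-only as 100%.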

[2] = Cytotoxicity in parental HEK293-pcDNA 3.1 transfected cells assessed as cell survival at 10 uM after 72 hrs by MTT assay; assay type: cell-based; settings: human, parental HEK293 cells transfected with pcDNA 3.1
Outline: (§1)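 HEK293 cells stably transfected with empty pcDNA3.1 vector or ABCB1 vector, kept in DMEM with 10% FBS, 1% penicillin/streptomycin, and 2 mg/mL G418 at 37°C in 5% CO2. Cells were seeded at 5000/well, and after 24 h treated with test compound alone, diluted from 10 mM DMSO stocks into medium. After 72 h, viability was read by MTT (4 mg/mL, 4 h), with formazan dissolved in DMSO and absorbance read at 570 nm.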

P-gp (ABCB1) [3] = target: T2, P-gp (ABCB1) (Homo sapiens, UniProt P08183); assay: Displacement of [125I]-IAAP from human P-gp expressed in high five insect cell membrane vesicles at >5 uM preincubated for 10 mins followed by photocrosslinking for 10 mins by exposing under UV light for 10 mins by SDS-PAGE based method; settings: probe [125I]-IAAP, read-out: Imax
Outline: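 Membrane vesicles (65–75 μg protein/100 μL) incubated with compound (0–5 or 0–10 μM) in 50 mM MES-Tris pH 6.8, 150 mM NaCl, 37 °C 10 min, then moved to 4 °C. 4–5 nM [125I]-IAAP (2200 Ci/mmol) added under subdued light, cross-linked at 366 nm UV 10 min. P-gp band incorporation quantified after SDS-PAGE, DMSO-only sample = 100%.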

[4] = target: T1, ATP-dependent translocase ABCB1; assay: Inhibition of human P-gp transfected in HEK293 cells assessed as potentiation of paclitaxel-induced cytotoxicity by measuring fold reduction in paclitaxel IC50 at 10 uM pre-incubated for 1 hr before paclitaxel addition and measured after 72 hrs by MTT assay; assay type: cell-based; settings: hek293, 72 h
Outline: (§2)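 HEK293 cells stably transfected with ABCB1 or empty pcDNA3.1 vector, kept in G418. Seeded at 5000/well and grown 24 h, then given modulator at 10 μM for 1 h before serially diluted paclitaxel (up to 10 μM). MTT read at 570 nm after 72 h. Paclitaxel IC50 from four experiments in triplicate. Fold resistance = IC50 with modulator ÷ IC50 of paclitaxel alone in vector-control cells.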

HEK293 = assay: Potentiation of paclitaxel-induced cytotoxicity against parental HEK293-pcDNA 3.1 transfected cells assessed as fold reduction in paclitaxel IC50 at 10 uM pre-incubated for 1 hr before paclitaxel addition and measured after 72 hrs by MTT assay; assay type: functional, Homo sapiens; outline: as §2
CYP3A4 [5] = target: T3, CYP3A4 (Homo sapiens, UniProt P08684); assay: Inhibition of CYP3A4 (unknown origin) at 25 uM by fluorescence based-vivid CYP450 green screening kit based assay; assay type: ADME
CYP3A4 [6] = target: T3, CYP3A4; assay: Inhibition of CYP3A4 (unknown origin) at 50 uM by fluorescence based-vivid CYP450 green screening kit based assay; assay type: ADME
[7] = Cytotoxicity in P-gp tranfected HEK293 cells assessed as cell survival at 10 uM after 72 hrs by MTT assay; assay type: ADME, cell-based; settings: human, P-gp transfected HEK293 cells; outline: as §1
P-gp (ABCB1) [8] = target: T2, P-gp (ABCB1); assay: Inhibition of human P-gp expressed in high five insect cell membrane vesicles by measuring the vanadate-sensitive ATPase activity of P-gp at 0.5 uM preincubated for 5 mins in the presence of sodium orthovanadate measured after 20 mins by colorimetric method
P-gp (ABCB1) [9] = target: T2, P-gp (ABCB1); assay: Inhibition of human P-gp expressed in high five insect cell membrane vesicles by measuring the vanadate-sensitive ATPase activity of P-gp at 2.5 uM preincubated for 5 mins in the presence of sodium orthovanadate measured after 20 mins by colorimetric method
P-gp (ABCB1) [10] = target: T2, P-gp (ABCB1); assay: Activation of human P-gp expressed in high five insect cell membrane vesicles by measuring the vanadate-sensitive ATPase activity of P-gp at 0.05 uM preincubated for 5 mins in the presence of sodium orthovanadate measured after 20 mins by colorimetric method; settings: read-out: Activity
Cytochrome P450 3A4 = Cytochrome P450 3A4 (Homo sapiens, UniProt P08684); assay: Inhibition of CYP3A4 (unknown origin); assay type: ADME
P-gp (ABCB1) [11] = target: T2, P-gp (ABCB1); assay: Activation of human P-gp expressed in high five insect cell membrane vesicles by measuring the vanadate-sensitive ATPase activity of P-gp at 0.5 uM preincubated for 5 mins in the presence of sodium orthovanadate measured after 20 mins by colorimetric method; settings: read-out: Activity
P-gp (ABCB1) [12] = target: T2, P-gp (ABCB1); assay: Activation of human P-gp expressed in high five insect cell membrane vesicles by measuring the vanadate-sensitive ATPase activity of P-gp at 2.5 uM preincubated for 5 mins in the presence of sodium orthovanadate measured after 20 mins by colorimetric method; settings: read-out: Activity

T2 sequence (P08183 whole entry): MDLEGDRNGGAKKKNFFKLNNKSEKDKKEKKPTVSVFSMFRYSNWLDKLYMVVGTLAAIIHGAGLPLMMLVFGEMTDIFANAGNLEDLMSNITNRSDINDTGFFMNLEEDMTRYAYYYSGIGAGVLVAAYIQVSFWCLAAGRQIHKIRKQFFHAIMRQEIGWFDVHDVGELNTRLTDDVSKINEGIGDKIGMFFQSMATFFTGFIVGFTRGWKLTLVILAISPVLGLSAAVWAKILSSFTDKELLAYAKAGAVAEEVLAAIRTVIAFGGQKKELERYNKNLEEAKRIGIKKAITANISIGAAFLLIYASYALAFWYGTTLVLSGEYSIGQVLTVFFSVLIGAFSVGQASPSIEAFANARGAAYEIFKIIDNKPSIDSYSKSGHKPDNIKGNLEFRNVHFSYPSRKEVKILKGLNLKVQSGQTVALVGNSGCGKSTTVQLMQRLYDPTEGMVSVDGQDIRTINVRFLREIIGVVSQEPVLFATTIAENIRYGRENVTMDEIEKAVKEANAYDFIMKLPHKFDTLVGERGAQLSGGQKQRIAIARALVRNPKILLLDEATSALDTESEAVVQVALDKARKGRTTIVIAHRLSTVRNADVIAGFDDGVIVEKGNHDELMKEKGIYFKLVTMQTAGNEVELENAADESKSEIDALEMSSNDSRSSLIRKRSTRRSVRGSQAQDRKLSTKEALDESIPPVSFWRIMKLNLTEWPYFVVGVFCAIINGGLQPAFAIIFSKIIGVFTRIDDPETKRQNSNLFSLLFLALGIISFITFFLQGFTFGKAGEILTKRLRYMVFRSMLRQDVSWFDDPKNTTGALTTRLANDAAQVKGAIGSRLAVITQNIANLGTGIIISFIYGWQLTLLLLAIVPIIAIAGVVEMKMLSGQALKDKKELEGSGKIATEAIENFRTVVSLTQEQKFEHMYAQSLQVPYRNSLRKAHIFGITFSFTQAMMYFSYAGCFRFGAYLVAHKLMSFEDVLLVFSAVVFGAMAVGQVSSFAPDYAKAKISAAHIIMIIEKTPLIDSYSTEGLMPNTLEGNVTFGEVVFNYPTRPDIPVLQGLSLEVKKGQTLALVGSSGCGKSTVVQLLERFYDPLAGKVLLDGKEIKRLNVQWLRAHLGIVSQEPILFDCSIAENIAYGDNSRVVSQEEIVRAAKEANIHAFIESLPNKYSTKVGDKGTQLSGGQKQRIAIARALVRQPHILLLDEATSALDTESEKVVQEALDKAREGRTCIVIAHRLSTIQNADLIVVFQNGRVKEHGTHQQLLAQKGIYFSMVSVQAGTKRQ
T1 sequence (P08183 whole entry): as above
T3 sequence (P08684 whole entry): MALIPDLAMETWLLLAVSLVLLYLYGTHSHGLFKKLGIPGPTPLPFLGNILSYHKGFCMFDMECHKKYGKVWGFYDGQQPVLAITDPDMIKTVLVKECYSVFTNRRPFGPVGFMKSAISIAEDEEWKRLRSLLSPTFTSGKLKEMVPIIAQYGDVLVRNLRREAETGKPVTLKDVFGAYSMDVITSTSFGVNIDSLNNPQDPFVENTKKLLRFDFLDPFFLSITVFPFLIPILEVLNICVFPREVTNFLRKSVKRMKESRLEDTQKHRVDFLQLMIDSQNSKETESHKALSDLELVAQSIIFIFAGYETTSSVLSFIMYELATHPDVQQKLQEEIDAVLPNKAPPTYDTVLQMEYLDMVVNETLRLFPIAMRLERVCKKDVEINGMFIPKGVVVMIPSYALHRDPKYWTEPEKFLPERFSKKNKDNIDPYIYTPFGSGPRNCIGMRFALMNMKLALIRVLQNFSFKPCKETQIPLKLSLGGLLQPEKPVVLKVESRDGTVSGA
Sequence of Cytochrome P450 3A4 (P08684 whole entry): as above

SMILES | IC50 [1] [µM] | inhibition (INH) ([1]; human, 10 min) | viability at 72 h, 10 µM [2] [%] | Emax at 10 min (P-gp (ABCB1) [3]) [%] | fold change (FC) [4] | fold change (FC) (HEK293) | inhibition at 25 µM (CYP3A4 [5]) [%] | inhibition at 50 µM (CYP3A4 [6]) [%] | viability at 72 h, 10 µM [7] [%] | inhibition at 20 min, 0.5 µM (P-gp (ABCB1) [8]) [%] | inhibition at 20 min, 2.5 µM (P-gp (ABCB1) [9]) [%] | activity at 20 min, 0.05 µM (P-gp (ABCB1) [10]) [%] | IC50 (Cytochrome P450 3A4) [µM] | activity at 20 min, 0.5 µM (P-gp (ABCB1) [11]) [%] | activity at 20 min, 2.5 µM (P-gp (ABCB1) [12]) [%]
COc1cc(C(=O)N[C@H](c2nc(C(=O)NC3CCC(F)(F)CC3)cs2)C(C)C)cc(OC)c1OC | 0.1 | Dose-dependent effect | > 80 | 90 | 0.6 | 0.6 | 9.32 | 28.7 | > 80 | 30.7 | 33.9 | – | – | – | –
COc1cc(C(=O)N[C@H](c2nc(C(=O)Nc3ccccc3C(=O)c3ccccc3)cs2)C(C)C)cc(OC)c1OC | – | – | > 80 | – | 0.6 | 1 | – | – | > 80 | – | – | 54 | 8.23 | 83 | 88
